Experiment [1] addresses cGMP-specific 3',5'-cyclic phosphodiesterase (Canis lupus familiaris, UniProt O77746). Description: Inhibitory activity against canine lung Phosphodiesterase 5 (PDE5). In a few lines: (§1)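 Boiled, then snake-venom nucleotidase for 30 min at 37 °C, methanol stop, Dowex separation, scintillation counting. IC50 from log concentration-inhibition curve (≥4 points), mean of ≥2 duplicate experiments.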

Experiment [2] has as its target Phosphodiesterase 1 (Rattus norvegicus, UniProt Q63421+Q9EPR9+Q01066). Description: Inhibitory activity against rat heart Phosphodiesterase 1(PDE1). The experiment is classed as protein assay.
Experiment [3] deals with T1, cGMP-dependent 3',5'-cyclic phosphodiesterase (Bos taurus, UniProt P14099).
T1 sequence (P14099 whole entry): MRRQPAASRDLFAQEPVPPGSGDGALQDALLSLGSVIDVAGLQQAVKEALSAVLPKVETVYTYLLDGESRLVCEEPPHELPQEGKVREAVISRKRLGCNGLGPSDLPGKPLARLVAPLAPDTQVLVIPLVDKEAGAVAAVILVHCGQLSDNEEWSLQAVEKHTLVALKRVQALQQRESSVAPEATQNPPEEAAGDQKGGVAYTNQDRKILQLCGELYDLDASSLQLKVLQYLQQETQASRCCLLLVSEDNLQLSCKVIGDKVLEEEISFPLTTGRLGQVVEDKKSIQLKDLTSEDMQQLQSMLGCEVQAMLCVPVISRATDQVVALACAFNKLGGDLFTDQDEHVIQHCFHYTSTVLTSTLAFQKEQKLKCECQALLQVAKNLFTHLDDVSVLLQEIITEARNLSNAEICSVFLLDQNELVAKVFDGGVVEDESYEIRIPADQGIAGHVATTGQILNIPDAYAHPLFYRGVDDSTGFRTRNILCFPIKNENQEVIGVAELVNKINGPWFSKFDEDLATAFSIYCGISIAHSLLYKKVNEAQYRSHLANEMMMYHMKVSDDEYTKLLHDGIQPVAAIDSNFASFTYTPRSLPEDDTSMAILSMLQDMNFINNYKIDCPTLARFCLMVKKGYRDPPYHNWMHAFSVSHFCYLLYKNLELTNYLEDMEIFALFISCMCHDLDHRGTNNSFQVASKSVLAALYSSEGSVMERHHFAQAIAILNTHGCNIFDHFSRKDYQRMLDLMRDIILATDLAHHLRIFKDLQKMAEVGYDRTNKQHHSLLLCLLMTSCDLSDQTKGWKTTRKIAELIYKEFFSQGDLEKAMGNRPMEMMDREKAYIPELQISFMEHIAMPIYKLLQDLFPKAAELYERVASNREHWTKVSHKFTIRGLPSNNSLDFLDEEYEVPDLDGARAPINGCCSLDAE
Briefly: Inhibition of bovine adrenal gland Phosphodiesterase 2 (PDE2). The procedure, abridged:
as §1

Experiment [4] can be described thus: Relaxant effect on isolated rabbit corpus cavernosum. The experiment is classed as functional, tissue-based, Oryctolagus cuniculus. The conditions noted are these: target entry is the homologue from another species.
Experiment [5] deals with Phosphodiesterase 4 (Canis familiaris). Briefly: Inhibition of canine lung Phosphodiesterase 4 (PDE4).
The target of experiment [6] is Phosphodiesterase 3 (Canis familiaris). Description: Inhibitory activity against canine heart Phosphodiesterase 3 (PDE3).

A value given as a limit tells only on which side of the number the result lay.

By IC50 is commonly meant the midpoint of a concentration-inhibition curve. A lower IC50 goes with higher potency. As usually defined, the EC30 is the concentration needed for an effect of 30%. `COC(=O)c1c(-c2cc(OC)c(OC)c(OC)c2)c2ccc(OCc3ccncc3)cc2c(=O)n1-c1ccc(N)cc1.Cl.Cl`: the IC50 in experiment [1] was 0.0031 µM; in experiment [2] it was 9.5 µM; in experiment [3], above 10 µM; in experiment [5], 7 µM; in experiment [6] it was above 10 µM. This molecule showed an EC30 in experiment [4] of 0.012 µM.

The values above are taken from ChEMBL document CHEMBL1134770, “Novel, potent, and selective phosphodiesterase 5 inhibitors: synthesis and biological activities of a series of 4-aryl-1-isoquinolinone derivatives” (J Med Chem, 2001).
